Assay results pooled from the literature.
Lines come from different studies, so protocols differ.
XDH: Xanthine dehydrogenase/oxidase (XDH, Bos taurus, UniProt P80457)
SPHK2: Sphingosine kinase 2 (SPHK2, Homo sapiens, UniProt Q9NRA0)
SIRT1: NAD-dependent protein deacetylase sirtuin-1 (SIRT1, Homo sapiens, UniProt Q96EB6)

| Compound | target | test | conditions | quantity | result |
| --- | --- | --- | --- | --- | --- |
| O=Cc1ccc(O)cc1 | XDH | enzyme activity, inhibitor, absorbance | 100 µg/mL | inhibition | 3.2% |
| CCCCc1ccc(CCc2ccc(-c3noc([C@@H]4CCCN4C(=N)N)n3)cc2C(F)(F)F)cc1 | SPHK2 | enzyme activity, inhibitor, radiometric | 0.3 µM | inhibition | 59% |
| O=C(Nc1ccc(CN2CCOCC2)c(C(F)(F)F)c1)c1ccc(C#Cc2cccc3cnccc23)cn1 | Oxidized purine nucleoside triphosphate hydrolase (NUDT1, Homo sapiens, UniProt P36639) | enzyme activity, activator | 3 µM | activity vs control | 140% |
| N[C@@H]1CON=C1O | Alanine racemase, biosynthetic (alr, Escherichia coli K-12, UniProt P0A6B4) | enzyme activity, inhibitor | – | kinact/KI | 8.6 M⁻¹ s⁻¹ |
| Oc1ncnc2[nH]ncc12 | XDH | enzyme activity, inhibitor, absorbance | 50 µg/mL | inhibition | 98.7% |
| CC(C)(O)[C@H]1CC[C@H](Nc2ccc3ncc(-c4cccc(C(F)(F)F)c4)n3n2)CC1 | Testis-specific serine/threonine-protein kinase 6 (TSSK6, Homo sapiens, UniProt Q9BXA6) | enzyme activity, inhibitor | 1 µM | remaining activity | 97.7% |
| Cn1c(=O)[nH]c(=O)c2c1nc(S)n2CC(O)COc1ccc(Cl)cc1 (centres unmarked) | Legumain (Homo sapiens, UniProt Q99538) | enzyme activity, inhibitor, fluorescence | – | kinact/KI | 14800 M⁻¹ s⁻¹ |
| FC(F)(F)Oc1cccc(-c2cnc3ccc(-c4ccncc4)nn23)c1 | Tau-tubulin kinase 2 (TTBK2, Homo sapiens, UniProt Q6IQ55) | enzyme activity, inhibitor, radiometric | 5 µM | activity vs control | 105% |
| [H]/N=C(\N)N1CCC[C@H]1c1nc(-c2ccc(OCC=Cc3cccc(C(F)(F)F)c3)c(C(F)(F)F)c2)no1 | SPHK2 | enzyme activity, inhibitor, radiometric | 0.3 µM | inhibition | 56% |
| CC(=S)NCCCC[C@H](NC(=O)OCc1ccccc1)C(=O)N[C@@H](Cc1c[nH]c2ccccc12)C(=O)N[C@@H](CCCNC(=N)N)C(N)=O | SIRT1 | enzyme activity, inhibitor | 1 µM | inhibition | 64% |
| CCCCCc1cc(=O)c2cc(Cl)cc(Br)c2o1 | SIRT1 | enzyme activity, inhibitor, fluorescence | 200 µM | inhibition | 9.8% |
| C[C@]12CC[C@@H]3c4ccc(O)cc4CC[C@H]3[C@@H]1CC[C@@H]2O | Protein disulfide-isomerase (P4HB, Homo sapiens, UniProt P07237) | thermal stability, DSF | 100 µM | ΔTm | 1.38 °C |
| O=C1CC(CCc2c[nH]c3ccccc23)Oc2c(Br)cc(Cl)cc21 (centres unmarked) | SIRT1 | enzyme activity, inhibitor, fluorescence | 200 µM | inhibition | 19% |
| CCOC(=O)[C@](CC)(CCCS(=O)(=O)CCOCCOCCNC(=O)OC(C)(C)C)NC(=O)c1ccc(C2CC2)c(Cc2ccc(F)cc2)n1 | Cannabinoid receptor 2 (Cnr2, Mus musculus, UniProt P47936) | cAMP, agonist | – | Emax | 80% |
